Activity calls are given as the source filed them.
Assays:
Rattus norvegicus [1] = experiment: Increase in prolactin level in Wistar rat plasma at 7.5 mg/kg, ip after 2 hrs relative to control; format: functional, organism-based; design: dose 7.5 mg/kg
Procedure, shortened: (§1)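 Male Wistar rats (150–230 g), four per group, dosed ip in 1% lactic acid vehicle. Blood taken from the orbital vein under light ether anesthesia before dosing and 1 and 2 h after. EDTA plasma was separated at 1600g for 20 min and frozen at -78 °C. Prolactin was measured by double-antibody rat prolactin RIA, compared with vehicle and time 0 (t test).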

Rattus norvegicus [2] = experiment: Increase in prolactin level in Wistar rat plasma at 7.5 mg/kg, ip after 1 hr relative to control; format: functional, organism-based; design: dose 7.5 mg/kg; procedure, shortened: as §1
Rattus norvegicus [3] = experiment: Toxicity assessed as induction of cataleptic extrapyramidal symptoms in Wistar rat at 7.5 mg/kg, ip after 7 hrs by wall descending test; format: organism-based; design: dose 7.5 mg/kg, route intraperitoneal; conditions: in vivo
Procedure, shortened: (§2)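 Rats (six/group) were injected ip with 5 mg/kg or 7.5 mg/kg of the parent drugs, or equimolar esters, in 1% lactic acid. Wall descending test: the time for a rat hanging on the cage wall to move its hind legs to the floor was recorded, with a 120 s maximum. Rats were tested every 30 min up to 420 min post-dose.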

Rattus norvegicus [4] = experiment: Increase in prolactin level in Wistar rat plasma at 5 mg/kg, ip after 2 hrs relative to control; format: functional, organism-based; design: dose 5 mg/kg
Procedure, shortened: (§3)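 Male Wistar rats (150–230 g; four/group) received drug ip in 1% lactic acid, with a vehicle control group. Orbital-vein blood was taken under light ether anesthesia before dosing and at 1 and 2 h, collected into EDTA on ice. Plasma was spun at 1600g for 20 min and frozen at -78 °C. Prolactin was measured by double-antibody rat prolactin RIA. Comparison was by t test against control and time 0.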

Rattus norvegicus [5] = experiment: Increase in prolactin level in Wistar rat plasma at 5 to 20 mg/kg, po after 90 to 180 mins relative to control; format: functional, organism-based
Procedure, shortened: (§4)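 Five groups of male Wistar rats (4/group) were gavaged with 1% lactic acid vehicle, 5, 10 or 20 mg/kg, or equimolar 7, 14 or 28 mg/kg of the ester salt. Orbital-vein plasma was sampled under light ether at 0, 90 and 180 min and prolactin assayed by double-antibody RIA. Comparison was by t test against control and time 0.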

Rattus norvegicus [6] = experiment: Reduction of cataleptic behavior in Wistar rat at 5 to 20 mg/kg, po by bar test; format: functional, organism-based
Procedure, shortened: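 Rats were gavaged with 5, 10 or 20 mg/kg or equimolar doses, and catalepsy was scored 4 h post-dose; a time course was run at 5 and 10 mg/kg. Bar test: forelimbs rested on a 5.5 cm bar, and the time to descend to the surface was recorded. Rats were tested individually, hourly, with a 120 s cutoff.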

Rattus norvegicus [7] = experiment: Toxicity assessed as induction of cataleptic extrapyramidal symptoms in Wistar rat at 5 mg/kg, ip after 2 hrs by wall descending test; format: organism-based; design: dose 5 mg/kg, route intraperitoneal; conditions: in vivo; procedure, shortened: as §2
Rattus norvegicus [8] = experiment: Reduction of D-amphetamine-induced hyperactivity in Wistar rat assessed as reduction of wall-climbing at 2.5 mg/kg, po; format: functional, organism-based; design: dose 2.5 mg/kg
Procedure, shortened: (§5)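 Male Wistar rats (six/group) were dosed po with 1% lactic acid vehicle (two groups), 2.5 mg/kg or equimolar test agent, or GABA at 1 mg/kg. After 90 min, all groups except one vehicle group received D-amphetamine (2.0 mg/kg ip). Rats were placed singly in barrels, and after 30 min head movements and wall-climbing attempts over 120 s were counted double-blind.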

Rattus norvegicus [9] = experiment: Increase in prolactin level in Wistar rat plasma at 7 to 28 mg/kg, po after 90 to 180 mins relative to control; format: functional, organism-based; procedure, shortened: as §4
Rattus norvegicus [10] = experiment: Decrease in sedation in Wistar rat at 5 to 20 mg/kg, po; format: functional, organism-based
Procedure, shortened: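 Male Wistar rats (150–230 g) were dosed by gavage. During catalepsy testing, sedation/alertness was recorded double-blind. The ip study used this scale: 0 active mobile; * calm and mobile; ** calm and immobile; *** ataxic and non-alert.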

Rattus norvegicus [11] = experiment: Increase in prolactin level in Wistar rat plasma at 5 mg/kg, ip after 1 hr relative to control; format: functional, organism-based; design: dose 5 mg/kg; procedure, shortened: as §3
Rattus norvegicus [12] = experiment: Reduction of D-amphetamine-induced hyperactivity in Wistar rat assessed as reduction of head movements at 2.5 mg/kg, po; format: functional, organism-based; design: dose 2.5 mg/kg; procedure, shortened: as §5
Rattus norvegicus [13] = experiment: Toxicity assessed as induction of cataleptic extrapyramidal symptoms in Wistar rat at 7.5 mg/kg, ip after 2 hrs by wall descending test; format: organism-based; design: dose 7.5 mg/kg, route intraperitoneal; conditions: in vivo
Procedure, shortened: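 Male Wistar rats (150–230 g), six per group, dosed ip in 1% lactic acid. Wall descending test: time for a rat hanging on the cage wall to move its hind legs and reach the floor, capped at 120 s. Rats were tested individually, every 30 min up to 420 min. Sedation was scored double-blind at the same time points.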

Rattus norvegicus [14] = experiment: Inhibition of D-amphetamine-induced hyperactivity in Wistar rat at 2.5 mg/kg, po; format: functional, organism-based; design: dose 2.5 mg/kg; procedure, shortened: as §5
Rattus norvegicus [15] = experiment: Toxicity assessed as induction of cataleptic extrapyramidal symptoms in orally dosed Wistar rat by bar test; conditions: in vivo, po

Row | SMILES | Activity (Rattus norvegicus [1]) | Activity (Rattus norvegicus [2]) | Activity (Rattus norvegicus [4]) | Activity (Rattus norvegicus [7]) | Activity (Rattus norvegicus [11]) | other results
1 | Cl.NCCCC(=O)OCCN1CCN(CCCN2c3ccccc3Sc3ccc(C(F)(F)F)cc32)CC1 | Active | Active | – | – | – | Activity (Rattus norvegicus [3]): Non-toxic
2 | Cl.NCCCC(=O)OCCN1CCN(CCCN2c3ccccc3Sc3ccc(Cl)cc32)CC1 [BL-1020] | – | – | Active | Non-toxic | Active | Activity (Rattus norvegicus [5]): Active; Activity (Rattus norvegicus [6]): Active; Activity (Rattus norvegicus [8]): Active; Activity (Rattus norvegicus [9]): Active; Activity (Rattus norvegicus [10]): Active; Activity (Rattus norvegicus [12]): Active
3 | OCCN1CCN(CCCN2c3ccccc3Sc3ccc(C(F)(F)F)cc32)CC1 [FLUPHENAZINE] | Active | Active | – | – | – | Activity (Rattus norvegicus [13]): Toxic
4 | OCCN1CCN(CCCN2c3ccccc3Sc3ccc(Cl)cc32)CC1 [PERPHENAZINE] | – | – | Active | Toxic | Active | Activity (Rattus norvegicus [14]): Active; Activity (Rattus norvegicus [15]): Dose-dependent effect

— ChEMBL document CHEMBL1149905, “A mutual prodrug ester of GABA and perphenazine exhibits antischizophrenic efficacy with diminished extrapyramidal effects” (J Med Chem, 2008)
